Data: ChEMBL document CHEMBL1687926, “14-Aminocamptothecins: their synthesis, preclinical activity, and potential use for cancer treatment” (J Med Chem, 2011)
Several values for one entry are separate records, joined by “and”; a condition that tells them apart may be missing. Identical values can stand only once.

How the values were obtained:
NCI-H460 [1] = assay: Cytotoxicity against human H460 cells after 72 hrs by alamar blue assay; assay type: functional, cell-based
Outline: (§1)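 Cells seeded at 4 × 10³ per well and grown 24 h. Compounds dissolved in DMSO and diluted in medium to final concentrations, then incubated 72 h at 37 °C, 5% CO₂. Viable cells read by AlamarBlue; IC₅₀ taken as the concentration giving 50% growth inhibition.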

PC-3 [2] = assay: Cytotoxicity against human PC3 cells after 72 hrs by alamar blue assay; assay type: functional, cell-based; conditions: PC-3, 72 h; outline: as §1
HT-29 [3] = assay: Cytotoxicity against human HT-29 cells after 72 hrs by alamar blue assay; assay type: functional, cell-based; conditions: HT-29, 72 h; outline: as §1
SK-MEL-2 = assay: Cytotoxicity against human SK-MEL-2 cells after 72 hrs by alamar blue assay; assay type: functional, cell-based; conditions: SK-MEL-2, 72 h; outline: as §1
A-375 = assay: Cytotoxicity against human A375 cells after 72 hrs by alamar blue assay; assay type: functional, cell-based; conditions: A-375, 72 h; outline: as §1
Malme-3M = assay: Cytotoxicity against human MALME-3M cells after 72 hrs by alamar blue assay; assay type: functional, cell-based; outline: as §1
DU-145 = assay: Cytotoxicity against human DU145 cells after 72 hrs by alamar blue assay; assay type: functional, cell-based; conditions: DU-145, 72 h; outline: as §1
LNCaP = assay: Cytotoxicity against human LNCAP cells after 72 hrs by alamar blue assay; assay type: functional, cell-based; outline: as §1
IGROV-1 = assay: Cytotoxicity against human IGROV1 cells after 72 hrs by alamar blue assay; assay type: functional, cell-based; conditions: IGROV-1, 72 h; outline: as §1
NCI-H460 [4] = assay: Cytotoxicity against human H460 cells after 72 hrs by alamar blue assay in presence of 40 mg/ml HSA; assay type: functional, cell-based; conditions: NCI-H460, 72 h
Outline: (§2)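 H460 cells seeded at 4 × 10³ per well and grown 24 h. Compounds then cocultured with cells for 72 h at 37 °C, with or without 40 mg/mL human serum albumin. Viability read by AlamarBlue; IC₅₀ = 50% growth inhibition. Ratio compares the IC₅₀ with HSA to the IC₅₀ without.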

NCI-H460 [5] = assay: Ratio IC50 for human H460 cells after 72 hrs in presence of 40 mg/ml HSA to IC50 for human H460 cells after 72 hrs; assay type: functional; outline: as §2
[6] = Cytotoxicity against human MESSA cells after 72 hrs by alamar blue assay; assay type: functional, cell-based; conditions: MES-SA; outline: as §1
[7] = Cytotoxicity against human MES-SA/Dx5 cells overexpressing MDR1 after 72 hrs by alamar blue assay; assay type: functional, cell-based; conditions: MES-SA/Dx5, 72 h; outline: as §1
NCI-H69 = assay: Cytotoxicity against human H69 cells after 72 hrs by alamar blue assay; assay type: functional, cell-based; conditions: NCI-H69, 72 h; outline: as §1
[8] = Resistance ratio of IC50 for human MES-SA/Dx5 cells overexpressing MDR1 after 72 hrs to IC50 for human MESSA cells after 72 hrs; assay type: functional
Outline: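 Cytotoxicity compared in MDR1-overexpressing lines and their parental wild-type lines. 72 h exposure at 37 °C, viability by AlamarBlue, IC₅₀ at 50% growth inhibition. Resistance ratio = IC₅₀ in overexpressing line / IC₅₀ in parental line.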

[9] = Cytotoxicity against human bone marrow cell by CFU-GM assay; assay type: cell-based
[10] = Cytotoxicity against mouse bone marrow cell by CFU-GM assay; assay type: cell-based
Outline: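 CFU-GM colony assay on normal human bone marrow (thawed) or mouse femoral marrow (freshly extracted). Human colonies scored after 16-18 days. IC₅₀ taken from triplicate assays.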

[11] = Ratio of IC50 for mouse bone marrow cell to IC50 for human bone marrow cell; assay type: cell-based; conditions: bone marrow cells
Outline: (§3)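 CFU-GM colony assay in triplicate at 2 × 10⁴ cells per culture, using thawed normal human bone marrow or fresh mouse femoral marrow. Colonies were scored after 16-18 days. The IC50 or IC90 from each species gave the mouse/human ratio.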

[12] = Ratio of IC90 for mouse bone marrow cell to IC90 for human bone marrow cell; assay type: ADME, cell-based; conditions: bone marrow cells; outline: as §3
[13] = Tmax in CD-1 mouse plasma at 50 mg/kg, ip by LC/MS/MS analysis; assay type: ADME, organism-based; parameters: dose 50 mg/kg, route intraperitoneal
Outline: (§4)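 CD-1 mice (~25 g) given 50 mg/kg ip in 5% DMSO/5% Tween 80 in water; three mice per time point, sampled up to 480 min. Blood taken by cardiac puncture into EDTA, then whole brain excised and homogenized in water. Proteins precipitated with ice-cold acetonitrile containing propranolol internal standard; supernatant analysed by HPLC/MS/MS.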

[14] = Cmax in CD-1 mouse plasma at 50 mg/kg, ip by LC/MS/MS analysis; assay type: ADME, organism-based; parameters: dose 50 mg/kg, route intraperitoneal; outline: as §4
[15] = AUC in CD-1 mouse plasma at 50 mg/kg, ip by LC/MS/MS analysis; assay type: ADME, organism-based; parameters: dose 50 mg/kg, route intraperitoneal; outline: as §4
[16] = Half life in CD-1 mouse plasma at 50 mg/kg, ip by LC/MS/MS analysis; assay type: ADME, organism-based; parameters: dose 50 mg/kg, route intraperitoneal; outline: as §4
[17] = Tmax in CD-1 mouse brain at 50 mg/kg, ip by LC/MS/MS analysis; assay type: ADME, organism-based; parameters: dose 50 mg/kg, route intraperitoneal; outline: as §4
[18] = Cmax in CD-1 mouse brain at 50 mg/kg, ip by LC/MS/MS analysis; assay type: ADME, organism-based; parameters: dose 50 mg/kg, route intraperitoneal; outline: as §4
[19] = AUC in CD-1 mouse brain at 50 mg/kg, ip by LC/MS/MS analysis; assay type: ADME, organism-based; parameters: dose 50 mg/kg, route intraperitoneal; outline: as §4
[20] = Half life in CD-1 mouse brain at 50 mg/kg, ip by LC/MS/MS analysis; assay type: ADME, organism-based; parameters: dose 50 mg/kg, route intraperitoneal; outline: as §4
[21] = Ratio of drug level in brain to plasma in CD-1 mouse at 50 mg/kg, ip; assay type: ADME, organism-based; parameters: dose 50 mg/kg, route intraperitoneal; outline: as §4
NCI-H460 [22] = assay: Antitumor activity against human H460 cells xenografted in nu/nu mouse assessed as tumor growth inhibition at 40 mg/kg, po QD for 5 days followed by 2days without treatment for 2 weeks; assay type: functional; parameters: scale not given: the % may be the effect or the level left
Outline: (§5)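 Female nude (nu/nu) mice (males for prostate model) implanted sc in the flank with tumor cells (1 × 10⁶ for H460). Dosing began at 100-150 mm³, 10 mice/group. Oral gavage in 5% DMSO/5% Tween 80/1% CMC in water, 5 days on/2 off per cycle, 2 or 4 cycles. Volume = length×width²/2, measured twice weekly. TGI = (1 − ΔT/ΔC)×100; TGD = extra days to reach 500 mm³ versus control.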

NCI-H460 [23] = assay: Antitumor activity against human H460 cells xenografted in nu/nu mouse assessed as tumor growth delay at 40 mg/kg, po QD for 5 days followed by 2days without treatment for 2 weeks; assay type: functional; outline: as §5
HT-29 [24] = assay: Antitumor activity against human HT-29 cells xenografted in nu/nu mouse assessed as tumor growth inhibition at 40 mg/kg, […]; assay type: functional; parameters: scale not given: the % may be the effect or the level left; conditions: route oral
HT-29 [25] = assay: Antitumor activity against human HT-29 cells xenografted in nu/nu mouse assessed as tumor growth delay at 40 mg/kg, […]; assay type: functional; conditions: route oral
PC-3 [26] = assay: Antitumor activity against human PC3 cells xenografted in nu/nu mouse assessed as tumor growth inhibition at 40 mg/kg, po QD for 5 days followed by 2 days without treatment for 2 weeks; assay type: functional; parameters: scale not given: the % may be the effect or the level left; outline: as §5
PC-3 [27] = assay: Antitumor activity against human PC3 cells xenografted in nu/nu mouse assessed as tumor growth delay at 40 mg/kg, po QD for 5 days followed by 2 days without treatment for 2 weeks; assay type: functional; outline: as §5
Mus musculus [28] = assay: Toxicity in nu/nu mouse assessed as body weight loss at 40 mg/kg, po QD for 5 days followed by 2 days without treatment for 2 weeks; assay type: organism-based; parameters: dose 40 mg/kg, route oral; conditions: in vivo
Outline: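 Female nude (nu/nu) mice (males for prostate model) bearing sc xenografts, dosing started at 100-150 mm³, 10/group. Oral gavage in 5% DMSO/5% Tween 80/1% CMC in water, QD 5 days on/2 off per cycle, 2 or 4 cycles. Body weight recorded twice weekly; maximum loss reported.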

Mus musculus [29] = assay: Toxicity in nu/nu mouse assessed as body weight loss at 40 mg/kg, po QD for 5 days followed by 4 days without treatment for 2 weeks; assay type: organism-based; parameters: dose 40 mg/kg, route oral; conditions: in vivo
H69AR = assay: Cytotoxicity against human H69AR cells overexpressing MRP1 after 72 hrs by alamar blue assay
[30] = Resistance ratio of IC50 for human H69AR cells overexpressing MRP1 after 72 hrs s to IC50 for human H69 cells after 72 hrs

CCc1c2c(nc3ccccc13)-c1c(N)c3c(c(=O)n1C2)COC(=O)[C@]3(O)CC
IC50 (NCI-H460 [1]; Homo sapiens, NCI-H460, 72 h): 7 nM
IC50 (NCI-H460 [1]; nci-h460): 12 nM
IC50 (PC-3 [2]): 24 nM
IC50 (HT-29 [3]): 300 nM
IC50 (SK-MEL-2): 130 nM
IC50 (A-375): 7 nM
IC50 (Malme-3M): 1200 nM
IC50 (DU-145): 1200 nM
IC50 (LNCaP): 120 nM
IC50 (IGROV-1): 20 nM
IC50 (NCI-H460 [4]): 120 nM
Ratio (NCI-H460 [5]): 10
IC50 [6]: 4 nM
IC50 [7]: 12 nM
IC50 (NCI-H69): 110 nM
Ratio [8]: 3
IC50 ([9]; Homo sapiens, Bone marrow cell): 620 nM
IC90 ([9]; human, bone marrow cells): 4500 nM
IC50 [10]: 110 nM
selectivity ratio [11]: 6
selectivity ratio [12]: 650
Tmax [13]: 1 h
Cmax [14]: 300 ng/mL
AUC [15]: 1070 ng·h/mL
half-life [16]: 4.17 h
Tmax [17]: 1 h
Cmax [18]: 300 ng/mL
AUC [19]: 750 ng·h/mL
half-life [20]: 4 h
Kp [21]: 70
Activity (NCI-H460 [22]): 84%
Time (NCI-H460 [23]): 14 days
Activity (HT-29 [24]): 101%
Time (HT-29 [25]): 30 days
Activity (PC-3 [26]): 107%
Time (PC-3 [27]): 45 days
Activity (Mus musculus [28]): 4%
Activity (Mus musculus [29]): 3% and 8%
IC50 (H69AR): 240 nM
Ratio [30]: 2.2
